Experimental data published in PMC3555362 (Angewandte Chemie (International Ed. in English), 2011).
Square brackets hold non-standard residues; d marks the D form. Peptide text beside a SMILES is read from it. pT = C[C@@H](OP(=O)(O)O)[C@H](N)C(=O)O; pS = N[C@@H](COP(=O)(O)O)C(=O)O

What was measured:
[1] = target: polo-box domain (PBD) of Plk1, His6-PBD345-603 (Homo sapiens, UniProt P53350); assay: isothermal titration calorimetry; assay type: binding
[2] = tested on: polo-box domain (PBD) of polo-like kinase 1 (Plk1), wild-type (His6-PBD345-603 WT); assay: fluorescence-based thermal stability; assay type: binding, human; conditions: for Thermal shift, Δ: difference between wild-type and Y417A/Y421A thermal shifts
How it was run: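 Fluorescence-based thermal stability screen of phosphorylated test peptides derived from PBIP1 and TCERG1, run in parallel on wild-type Plk1 polo-box domain and on the Y417A/Y421A double mutant. The mutant was designed to weaken binding at the hydrophobic pocket, so the wild-type-minus-mutant shift reports pocket involvement.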

[3] = tested on: PBD of human Plk1 (GPLGSPEF-PBD371-594); assay: X-ray crystal structure of peptide in complex with PBD; assay type: binding; conditions: crystal structures 3P36 (DPPLHSpTA), 3P37 (FDPPLHSpTA), 3Q1I (FMPPPMSpSM)

Sequence of polo-box domain (PBD) of Plk1, His6-PBD345-603 (P53350 345-603): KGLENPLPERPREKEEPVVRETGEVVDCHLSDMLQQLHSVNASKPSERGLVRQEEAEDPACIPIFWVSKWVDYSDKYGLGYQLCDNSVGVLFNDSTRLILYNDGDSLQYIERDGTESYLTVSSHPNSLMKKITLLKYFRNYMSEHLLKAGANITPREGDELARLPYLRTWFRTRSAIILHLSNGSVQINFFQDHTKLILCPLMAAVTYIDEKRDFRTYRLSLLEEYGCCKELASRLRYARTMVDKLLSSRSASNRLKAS

Row | SMILES | Kd [1] [µM] | Thermal shift, Δ [2] [°C] | affinity by ITC (in words) ([1]; ITC, 25 °C, compared with peptides without Phe71) | difference in thermal shifts between wild-type and mutant protein (in words) ([2]; wild-type PBD versus Y417A/Y421A mutant) | hydrophobic pocket binding in crystal structure (in words) [3]
1 | CC(=O)N[C@@H](C)C(=O)N[C@@H](CC(=O)O)C(=O)N1CCC[C@H]1C(=O)N1CCC[C@H]1C(=O)N[C@@H](CC(C)C)C(=O)N[C@@H](Cc1c[nH]cn1)C(=O)N[C@@H](CO)C(=O)N[C@H](C(=O)N[C@@H](C)C(N)=O)[C@@H](C)OP(=O)(O)O [ADPPLHSpTA] (Ac-ADPPLHS[pT]A-NH2) | 1.32 | −0.2 |  |  | 
2 | CC(=O)N[C@@H](CC(=O)O)C(=O)N1CCC[C@H]1C(=O)N1CCC[C@H]1C(=O)N[C@@H](CC(C)C)C(=O)N[C@@H](Cc1c[nH]cn1)C(=O)N[C@@H](CO)C(=O)N[C@H](C(=O)N[C@@H](C)C(N)=O)[C@@H](C)OP(=O)(O)O [DPPLHSpTA] (Ac-DPPLHS[pT]A-NH2) | 2.14 | −0.4 |  |  | 
3 | CC(=O)N[C@@H](Cc1ccccc1)C(=O)N[C@@H](CC(=O)O)C(=O)N1CCC[C@H]1C(=O)N1CCC[C@H]1C(=O)N[C@@H](CC(C)C)C(=O)N[C@@H](Cc1c[nH]cn1)C(=O)N[C@@H](CO)C(=O)N[C@H](C(=O)N[C@@H](C)C(N)=O)[C@@H](C)OP(=O)(O)O [FDPPLHSpTA] (Ac-FDPPLHS[pT]A-NH2) | 0.25 | 4.3 | increased affinity | significant difference in thermal shifts | 
4 | CSCC[C@H](NC(=O)[C@H](COP(=O)(O)O)NC(=O)[C@H](CO)NC(=O)[C@H](CCSC)NC(=O)[C@@H]1CCCN1C(=O)[C@@H]1CCCN1C(=O)[C@@H]1CCCN1C(=O)[C@H](CCSC)NC(=O)[C@H](Cc1ccccc1)NC(C)=O)C(N)=O [FMPPPMSpSM] (Ac-FMPPPMS[pS]M-NH2) | 515 | 0.0 |  |  | lack of hydrophobic pocket binding
